Laboratory results taken from PMC4698184 (Antiviral Research, 2015).

Columns and labels:
EV-D68 = test: Cell-based inhibition assay; conditions: Enterovirus D, EVD68, WI-38, read-out: EC50 EV-D68
In short: (§1)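 WI-38 cells, confluent or semi-confluent, at 37 °C were infected at MOI 0.05 for 1 h. Inoculum was then replaced with medium containing test compound (up to 100 μM) or DMSO (<0.1%). Cells were incubated up to 168 h, until 80–90% CPE. Virus yield was titrated by TCID50 (Reed–Muench), and EC50 was derived by curve fitting.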

HRV1B = test: Cell-based inhibition assay; conditions: Human rhinovirus sp., WI-38, read-out: EC50 HRV1B
In short: as §1

HRV51 = test: Cell-based inhibition assay; conditions: Human rhinovirus sp., HRV51, WI-38, read-out: EC50 HRV51
In short: as §1

[1] = ref Dragovich et al., 1999; cited from earlier work
[2] = cited from earlier work
HRV strains = conditions: read-out: EC50 against HRV strains; ref Patick et al., 2005; cited from earlier work

SMILES	EC50 (EV-D68)	EC50 (HRV1B)	EC50 (HRV51)	aqueous solubility [1]	oral bioavailability ([2]; ref Dragovich et al., 1999)	oral availability ([2]; ref Patick et al., 2005)	EC50 (HRV strains)
CCOC(=O)/C=C/[C@H](C[C@@H]1CCNC1=O)NC(=O)[C@@H](CC(=O)[C@@H](NC(=O)c1cc(C)on1)C(C)C)Cc1ccc(F)cc1 [AG7088]	10 ± 3 nM	20 ± 10 nM	50 ± 30 nM	poor aqueous solubility	low oral bioavailability	–	–
C#CC[C@@H](C(=O)N[C@H](/C=C/C(=O)OCC)C[C@@H]1CCNC1=O)n1cccc(NC(=O)c2cc(C)on2)c1=O [Compound 1 (Patick et al., 2005)]	–	–	–	–	–	orally available	< 100 nM
Cc1cc(CCCOc2c(C)cc(-c3noc(C(F)(F)F)n3)cc2C)on1 [Plecornaril, Pleconaril]	600 ± 140 nM	270 ± 180 nM	70 ± 20 nM	–	–	–	–
